The test system of test [1] is Mus musculus. The test can be described thus: Antiinflammatory activity in C57BL/6 mouse model of LPS-induced acute lung injury assessed as reduction in total cell count in BALF at 10 mg/kg, ip administered daily for one week prior to LPS challenge and measured after 6 hrs. Format: functional, organism-based. The method, boiled down: (§1)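 C57BL/6 mice (eight per group) received 10 mg/kg i.p. daily for one week; vehicle was 0.9% saline. They were then challenged with intratracheal LPS at 5 mg/kg and sacrificed 6 h later. Endpoints were lung wet/dry weight ratio and total and neutrophil cell counts in BALF, reported as mean ± SEM, n = 6.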

The subject of test [2] is Mus musculus. In words: Antiinflammatory activity in C57BL/6 mouse model of LPS-induced acute lung injury assessed as reduction of pathological lesions in lung tissue at 10 mg/kg, ip administered daily for one week prior to LPS challenge and measured after 6 hrs by hematoxylin and eosin staining-based light microscopic analysis. Type of test: functional, organism-based. The method, boiled down: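 Lungs were taken 6 h after intratracheal LPS (5 mg/kg) from C57BL/6 mice pretreated at 10 mg/kg i.p. daily for one week. Tissue was fixed, embedded in paraffin, sectioned at 5 µm and stained with H&E. Injury features examined were edema, congestion, septal thickening, infiltration and tissue destruction, assessed by light microscopy.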

Test [3] concerns RAW264.7. In words: Inhibition of MAPK/NFkappaB in ICR mouse RAW264.7 cells assessed as reduction in LPS-induced IL6 production at 10 uM pretreated for 0.5 hrs followed by LPS challenge and measured after 24 hrs by ELISA relative to control. Format: cell-based. In general terms: ELISA stands for enzyme-linked immunosorbent assay.
Test [4] concerns the target MAP kinase p38 (Mus musculus) (UniProt P47811+O08911+Q9WUI1+Q9Z1B7). In words: Inhibition of LPS-induced p38 MAPK phosphorylation in ICR mouse RAW264.7 cells at 10 uM preincubated for 0.5 hrs followed by LPS challenge and measured after 30 mins by immunoblotting analysis. Format: cell-based. The method, boiled down: (§2)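 RAW 264.7 cells were pretreated with compound for 0.5 h and then stimulated with LPS for 30 min. Lysates were resolved on 10% or 12% SDS-PAGE and transferred to nitrocellulose. Membranes were blocked in TBS (pH 7.6) with 0.05% Tween 20 and 5% milk. Blots were probed for p-p38, p38, p-ERK, ERK, IκBα and GAPDH, detected with HRP secondaries and ECL.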

Test [5] deals with RAW264.7. The test can be described thus: Inhibition of MAPK/NFkappaB signaling in ICR mouse RAW264.7 cells assessed as reduction in LPS-induced TNF-alpha mRNA expression pretreated for 0.5 hrs followed by LPS challenge and measured after 40 mins by TRIZOL reagent-based RT-qPCR analysis. Format: cell-based. The method, boiled down:
(§3)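 RAW 264.7 cells were pretreated with compound for 0.5 h and then activated with LPS. Values were normalized to actin and expressed relative to the LPS group.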
For orientation: Real-time PCR tracks product formation cycle by cycle.

Test [6] concerns the target Transcription factor p65 (Mus musculus) (UniProt Q04207). The test can be described thus: Inhibition of LPS-induced NFkappaB p65 nuclear translocation in ICR mouse RAW264.7 cells preincubated for 0.5 hrs followed by LPS challenge and measured after 40 mins by DAPI staining-based immunofluorescence microscopic analysis. Format: cell-based. The method, boiled down:
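RAW 264.7 cells were pretreated with compound for 0.5 h, then given LPS for 40 min (methods) or 45 min (legend). Cells were fixed with 4% paraformaldehyde and permeabilized in methanol. Anti-p65 (1:200) was applied overnight at 4 °C, then PE-conjugated secondary (1:200) for 2 h. Nuclei were stained with DAPI and cells viewed by fluorescence microscopy.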

The test system of test [7] is Mus musculus. In words: Antiinflammatory activity in C57BL/6 mouse model of LPS-induced acute lung injury assessed as reduction in neutrophil count in BALF at 10 mg/kg, ip administered daily for one week prior to LPS challenge and measured after 6 hrs. Format: functional, organism-based. The gist of the method: as §1
Test [8] deals with Mus musculus. The test can be described thus: Antiinflammatory activity in C57BL/6 mouse model of LPS-induced acute lung injury assessed as reduction in TNF-alpha production in BALF at 10 mg/kg, ip administered daily for one week prior to LPS challenge and measured after 6 hrs by ELISA. Format: functional, organism-based. The gist of the method:
(§4)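 In C57BL/6 mice (eight per group), compound was dosed at 10 mg/kg i.p. once daily for a week, with a 0.9% saline vehicle control. LPS 5 mg/kg was given intratracheally and animals were euthanized with chloral hydrate after 6 h. TNF-α and IL-6 in serum and BALF were measured by ELISA. Data are mean ± SEM, n = 6.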

For test [9], the system named is Mus musculus. The test can be described thus: Antiinflammatory activity in C57BL/6 mouse model of LPS-induced acute lung injury assessed as reduction in IL-6 production in serum at 10 mg/kg, ip administered daily for one week prior to LPS challenge and measured after 6 hrs by ELISA. Type of test: functional, organism-based. The method, boiled down:
as §4

Test [10] deals with Mus musculus. In words: Antiinflammatory activity in C57BL/6 mouse model of LPS-induced acute lung injury assessed as reduction of LY-6G neutrophil level in lung tissue at 10 mg/kg, ip administered daily for one week prior to LPS challenge and measured after 6 hrs by hematoxylin staining-based immunohistochemistry method. Format: functional, organism-based. The method, boiled down: (§5)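 Lungs came from C57BL/6 mice dosed at 10 mg/kg i.p. daily for one week, then given intratracheal LPS 5 mg/kg and harvested at 6 h. Tissue was paraffin-embedded and cut into 5 µm sections. Antigen retrieval used microwaving in 0.01 mol/L citrate (pH 6.0), then 3% H2O2 in methanol for 30 min. Sections took LY-6G or F4/80 primary antibody overnight at 4 °C, secondary at 1:200, DAB development and hematoxylin counterstain.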

For test [11], the system named is Mus musculus. The test can be described thus: Antiinflammatory activity in C57BL/6 mouse model of LPS-induced acute lung injury assessed as reduction in IL-6 mRNA expression in lung tissue at 10 mg/kg, ip administered daily for one week prior to LPS challenge and measured after 6 hrs by TRIZOL reagent-based RT-qPCR analysis. Type of test: functional, organism-based. The gist of the method:
(§6)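 Mouse ALI model with eight C57BL/6 mice per group. Compound was given at 10 mg/kg i.p. daily for one week; controls received 0.9% saline. LPS was instilled intratracheally at 5 mg/kg. Mice were euthanized with chloral hydrate 6 h later and lungs collected. Lung mRNA for each target was quantified by real-time qPCR.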

In test [12] the test system is Mus musculus. The test can be described thus: Antiinflammatory activity in C57BL/6 mouse model of LPS-induced acute lung injury assessed as reduction in TNF-alpha mRNA expression in lung tissue at 10 mg/kg, ip administered daily for one week prior to LPS challenge and measured after 6 hrs by TRIZOL reagent-based RT-qPCR analysis. Type of test: functional, organism-based. The gist of the method: as §6

Test [13] relates to RAW264.7. The test can be described thus: Inhibition of MAPK/NFkappaB signaling in ICR mouse RAW264.7 cells assessed as reduction in LPS-induced ICAM1 mRNA expression pretreated for 0.5 hrs followed by LPS challenge and measured after 40 mins by TRIZOL reagent-based RT-qPCR analysis. Type of test: cell-based. The gist of the method:
as §3

Test [14] relates to Mus musculus. The test can be described thus: Antiinflammatory activity in C57BL/6 mouse model of LPS-induced acute lung injury assessed as reduction of F4/80 macrophage level in lung tissue at 10 mg/kg, ip administered daily for one week prior to LPS challenge measured after 6 hrs by hematoxylin staining-based immunohistochemistry method. Type of test: functional, organism-based. The method, boiled down:
as §5

Test [15] deals with RAW264.7. The test can be described thus: Inhibition of NFkappaB/MAPK signaling in LPS-induced mouse RAW264.7 cells assessed as down regulation of IkappaB expression at 10 uM preincubated for 0.5 hrs followed by LPS-challenge and measured after 30 mins by immunoblotting analysis. Type of test: cell-based. The gist of the method: as §2
(In general: A western blot detects proteins with antibodies after separation by electrophoresis.)

Test [16] deals with Mus musculus. In words: Antiinflammatory activity in C57BL/6 mouse model of LPS-induced acute lung injury assessed as reduction in ICAM1 mRNA expression in lung tissue at 10 mg/kg, ip administered daily for one week prior to LPS challenge and measured after 6 hrs by TRIZOL reagent-based RT-qPCR analysis. Type of test: functional, organism-based. The gist of the method: as §6

Structures are written as SMILES. Calls of active or inactive are those of the source. No cut-off for these calls is given here.

Sequence of Transcription factor p65 (Mus musculus) (Q04207 whole entry): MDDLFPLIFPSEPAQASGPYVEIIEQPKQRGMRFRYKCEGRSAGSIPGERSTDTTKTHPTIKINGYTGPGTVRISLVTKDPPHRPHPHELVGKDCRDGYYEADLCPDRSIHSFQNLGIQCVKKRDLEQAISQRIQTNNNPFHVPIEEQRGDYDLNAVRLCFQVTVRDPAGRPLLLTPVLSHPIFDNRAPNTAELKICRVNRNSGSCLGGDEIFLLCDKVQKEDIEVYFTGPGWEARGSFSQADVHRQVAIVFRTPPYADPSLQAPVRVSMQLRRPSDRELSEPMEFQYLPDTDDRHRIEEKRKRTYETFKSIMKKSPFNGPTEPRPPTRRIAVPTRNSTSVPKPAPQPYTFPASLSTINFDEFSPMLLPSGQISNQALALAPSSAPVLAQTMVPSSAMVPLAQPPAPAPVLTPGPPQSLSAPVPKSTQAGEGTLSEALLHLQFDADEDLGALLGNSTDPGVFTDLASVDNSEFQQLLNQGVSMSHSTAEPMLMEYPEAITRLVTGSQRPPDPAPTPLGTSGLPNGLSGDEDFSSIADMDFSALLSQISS

`COc1cc(/C=C/C(=O)N2CCC/C(=C\c3cc(OC)c(OC)c(OC)c3)C2=O)ccc1O`: the result in test [1], in [2], in test [7], in test [8], in test [9] and in test [10] was Active. For the same molecule, the outcome in [11], in test [12], in test [14] and in test [16] was Active. Besides, in test [3], the inhibition was in the range of 99.3 to 99.7%. Besides, the inhibition entry in test [4], in test [5], in test [6], in [13] and in test [15] was “Active” each time.

With `COc1cc(/C=C/C(=O)N2CCC/C(=C\c3cc(OC)c(OC)c(OC)c3)C2=O)ccc1OC(C)=O`, the result in test [1], in [2], in test [7], in test [8], in [9] and in [10] was Active. In addition, the outcome in [11], in test [12], in test [14] and in test [16] was Active. Further, in [3], the inhibition lay within 99.3 to 99.7%. For the same molecule, the inhibition entry in [4], in test [5], in [6], in test [13] and in [15] was “Active” each time.

In general, inhibition refers to the drop in the measured response relative to a control, in per cent.

(Values after ChEMBL document CHEMBL4387702, “Design and synthesis novel di-carbonyl analogs of curcumin (DACs) act as potent anti-inflammatory agents against LPS-induced acute lung injury (ALI)” (Eur J Med Chem, 2019).)
